Source: ChEMBL document CHEMBL1154791, “Constituents of Polyalthia longifolia var. pendula” (J Nat Prod, 2009)

Legend:
MCF7 = assay: Cytotoxicity against human MCF7 cells after 72 hrs by MTT assay; format: functional, cell-based
Outline: (§1)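 Cells grown in RPMI1640 with 10% FBS, penicillin and streptomycin; log-phase cells seeded per well (MCF-7 1.0 × 10^4; A549 4.5 × 10^3). After 24 h, exposed to various concentrations for 72 h.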

A549 = assay: Cytotoxicity against human A549 cells after 72 hrs by MTT assay; format: functional, cell-based; outline: as §1

| Structure (SMILES) | IC50 (MCF7; mcf7) | IC50 (A549; a549) | IC50 (MCF7; Homo sapiens, MCF7, 72 h, read-out: IC50) [µM] | IC50 (A549; Homo sapiens, A549, 72 h, read-out: IC50) [µM] |
| --- | --- | --- | --- | --- |
| COc1cc2c(cc1O)[C@@H]1Cc3cc(OC)c(O)c(OC)c3C(=O)N1CC2 | Not Active | Not Active | – | – |
| COc1c(O)cc2c(c1OC)-c1nccc(C)c1C2=O [DARIENINE] | Not Active | Not Active | – | – |
| COc1cc2c(cc1OC)[C@@H]1Cc3cc(O)cc(OC)c3C(=O)N1CC2 | Not Active | Not Active | – | – |
| CC1=CCC[C@@H]2[C@@](C)(CC/C(=C\C(=O)O)CO)[C@H](C)C[C@H](O)[C@@]12C | Not Active | Not Active | – | – |
| C[C@@H]1CC[C@]2(C)[C@H](CCC[C@]23CO3)[C@@]1(C)CC/C(=C\C(=O)O)CO | Not Active | Not Active | – | – |
| CCCCC/C=C\C/C=C\CCCCCCCC(=O)OCC(O)CO (stereo not given) | Not Active | Not Active | – | – |
| CC1=CCC[C@@H]2[C@@](C)(CC/C(C=O)=C\C(=O)O)[C@H](C)CC[C@@]12C | – | – | 3.7 | 3.1 |
| COc1cc2c(cc1OC)[C@@H]1Cc3ccc(OC)c(OC)c3C(=O)N1CC2 | Not Active | Not Active | – | – |
| COc1cc2c(cc1OC)[C@@H]1Cc3ccc(O)c(OC)c3C(=O)N1CC2 | Not Active | Not Active | – | – |
| COc1cc(/C=C/C(=O)NCCc2ccc(O)c(O)c2)ccc1O [N-TRANS-FERULOYLDOPAMINE] | Not Active | Not Active | – | – |
| COc1cc2c(cc1OC)[C@@H]1Cc3cc(O)c(OC)c(OC)c3C(=O)N1CC2 | Not Active | Not Active | – | – |
| COc1cc2c(cc1O)[C@@H]1Cc3cc(O)c(OC)cc3C(=O)N1CC2 | Not Active | Not Active | – | – |
| CC1=CC(=O)C[C@@H]2[C@@](C)(CC/C(C)=C\C(=O)O)[C@H](C)CC[C@@]12C | Not Active | Not Active | – | – |
| C=C1CCC[C@@H]2[C@@](C)(CC/C(=C\C(=O)O)CO)[C@H](C)C[C@H](O)[C@@]12C | Not Active | Not Active | – | – |
| COc1cc2c(cc1OC)[C@@H]1Cc3ccc(O)c(O)c3C(=O)N1CC2 | Not Active | Not Active | – | – |
